Experimental findings from ChEMBL document CHEMBL1139361, “Comparative positron-emission tomography (PET) imaging and phototherapeutic potential of 124I- labeled methyl- 3-(1'-iodobenzyloxyethyl)pyropheophorbide-a vs the corresponding glucose and galactose conjugates” (J Med Chem, 2009) are described below.

The nature of series [1]: Biodistribution in tumor of iv dosed C3H/HeJ mouse bearing mouse RIF cells assessed as relative uptake value after 3 days by PET imaging. The format is ADME, organism-based, Neoplasm. As to conditions: in vivo, 72 h.
Series [2] can be described thus: Biodistribution in tumor of iv dosed BALB/c mouse bearing mouse Colon-26 cells assessed as relative uptake value after 48 hrs by PET imaging. Particulars: in vivo. The format is ADME, organism-based, Neoplasm.
For series [3], the system named is RIF. Kind of series: Antitumor activity against mouse RIF cells xenografted in C3H/HeJ mouse at 0.50 umol/kg, iv irradiated for 30 mins measured after 24 hrs by photodynamic therapy. Type of series: functional, organism-based. As to conditions: tested as the 124I-labelled form. The method in brief: (§1)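 Female C3H/HeJ mice given 2×10^5 RIF cells intradermally on flank; tumors grown to 4–5 mm diameter. Hair removed, photosensitizer injected iv (0.5, 1.0, 1.5 μmol/kg; five mice/group). At 24 h, unanesthetized restrained mice irradiated over 1 cm² with dye laser, 665 nm, 75 mW/cm², 135 J/cm² (30 min). Daily observation for weight loss, scabbing, regrowth and deaths; sacrifice at 400 mm^3; tumor-free status followed to day 60.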

Series [4] deals with RIF. Briefly: Antitumor activity against mouse RIF cells xenografted in C3H/HeJ mouse assessed as increase in photosensitizing ability at 1.5 umol/kg, iv irradiated for 30 mins measured after 60 days photodynamic therapy. Type of series: functional, organism-based. As to conditions: tested as the 124I-labelled form. The method in brief: as §1
Series [5] deals with Mus musculus. Briefly: Toxicity in C3H/HeJ mouse xenografted with mouse RIF cells at 1.5 umol/kg, iv irradiated for 30 mins measured after 24 hrs photodynamic therapy. The format is organism-based. Particulars: in vivo. A digest of the protocol:
as §1

Series [6] relates to Mus musculus. Kind of series: Toxicity in C3H/HeJ mouse xenografted with mouse RIF cells at 1 umol/kg, iv irradiated for 30 mins measured after 24 hrs photodynamic therapy. As to conditions: in vivo. Type of series: organism-based. The method in brief:
as §1

The nature of series [7]: Ratio of drug level in tumor to liver of iv dosed C3H/HeJ mouse bearing mouse RIF cells after 48 hrs. Type of series: ADME, organism-based. As to conditions: in vivo. A digest of the protocol:
(§2)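 RIF-bearing C3H mice given ¹²⁴I-labeled photosensitizer (15–200 μCi, tail vein, in saline with 10% ethanol). 3–4 mice killed at each time point, tumor and liver weighed and gamma-counted. Uptake expressed as %ID/g, and tumor to liver ratio taken from the %ID/g values.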

Series [8] is described as follows: Ratio of drug level in tumor to liver of iv dosed C3H/HeJ mouse bearing mouse RIF cells after 24 hrs. Particulars: in vivo. The format is ADME, organism-based. The method in brief:
as §2

Series [9] is described as follows: Biodistribution in tumor of iv dosed BALB/c mouse bearing mouse Colon-26 cells after 48 hrs. Type of series: ADME, organism-based, Neoplasm. Particulars: read-out: Drug uptake. A digest of the protocol:
(§3)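 ¹²⁴I-labeled photosensitizer formulated in saline with 10% ethanol, 15–200 μCi via tail vein into C3H mice bearing RIF tumors (3×10^5 cells sc in axilla, 4–5 mm) or BALB/c mice bearing Colon-26 tumors. 3–4 mice per time point killed at 24, 48, 72, 96 h. Tumor and organs weighed and gamma-counted; uptake given as %ID/g, mean of group.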

Series [10] is described as follows: Biodistribution in tumor of iv dosed BALB/c mouse bearing mouse Colon-26 cells after 96 hrs. Type of series: ADME, organism-based, Neoplasm. Particulars: read-out: Drug uptake. The method in brief: as §3
Series [11] is described as follows: Biodistribution in tumor of iv dosed BALB/c mouse bearing mouse Colon-26 cells after 72 hrs. Particulars: read-out: Drug uptake. The format is ADME, organism-based, Neoplasm. The method in brief: as §3
Series [12] is described as follows: Biodistribution in tumor of iv dosed C3H/HeJ mouse bearing mouse RIF cells after 72 hrs. The format is ADME, organism-based, Neoplasm. Particulars: read-out: Drug uptake. The method in brief:
as §3

Series [13] can be described thus: Biodistribution in tumor of iv dosed C3H/HeJ mouse bearing mouse RIF cells after 48 hrs. The format is ADME, organism-based, Neoplasm. Particulars: read-out: Drug uptake. A digest of the protocol:
as §3

A short description of series [14]: Biodistribution in tumor of iv dosed C3H/HeJ mouse bearing mouse RIF cells after 24 hrs. Type of series: ADME, organism-based, Neoplasm. As to conditions: read-out: Drug uptake. The method in brief: as §3
Series [15] can be described thus: Biodistribution in tumor of iv dosed BALB/c mouse bearing mouse Colon-26 cells after 24 hrs. Type of series: ADME, organism-based, Neoplasm. As to conditions: read-out: Drug uptake. A digest of the protocol:
as §3

A short description of series [16]: Biodistribution in tumor of iv dosed C3H/HeJ mouse bearing mouse RIF cells after 96 hrs. The format is ADME, organism-based, Neoplasm. Particulars: read-out: Drug uptake. The method in brief: as §3

Calls of active or inactive are those of the source. The rule behind the calls is not given here.

Regarding `OC[C@H]1O[C@@H](O)[C@H]([18F])[C@@H](O)[C@@H]1O` [FLUDEOXYGLUCOSE-F18], the Activity in [1] stood at 0.035; in series [2], 4.
Turning to `CCC1=C(C)c2cc3[nH]c(cc4nc(c5c6[nH]c(cc1n2)c(C)c6C(=O)C5)[C@@H](CCC(=O)OC)[C@@H]4C)c(C)c3C(C)OCc1cccc(I)c1` (stereo partly specified), the result in the series with RIF [3] was inactive. Further, in the series with RIF [4], the outcome was Active.
As for `CCC1=C(C)c2cc3[nH]c(cc4nc(c5c6[nH]c(cc1n2)c(C)c6C(=O)C5)[C@@H](CCC(=O)N[C@@H]1O[C@H](CO)[C@H](O)[C@H](O)[C@H]1O)[C@@H]4C)c(C)c3C(C)OCc1cccc([124I])c1` (stereo partly specified), the Activity entry in the series on Mus musculus [5] and in the series on Mus musculus [6] was “Toxic” each time. Also, the figures for the Ratio in series [7] and in series [8] were 0.06 and 0.05, respectively.
For `CCC1=C(C)c2cc3[nH]c(cc4nc(c5c6[nH]c(cc1n2)c(C)c6C(=O)C5)[C@@H](CCC(=O)OC)[C@@H]4C)c(C)c3C(C)OCc1cccc([124I])c1` (stereo partly specified), the tissue uptake at 48 h in series [9] came out at 4.4 %ID/g; in [13], 2.1 %ID/g. Further, the Ratio is 0.56 in series [7] and 0.32 in series [8]. Also, the tissue uptake at 96 h in [10] worked out at 2 %ID/g; in series [16], 0.6 %ID/g. The tissue uptake at 72 h in [11] is 2.5 %ID/g; in [12], 0.8 %ID/g. Further, the tissue uptake at 24 h in series [14] was 4.1 %ID/g; in series [15], 4.6 %ID/g.
For the compound `CCC1=C(C)c2cc3[nH]c(cc4nc(c5c6[nH]c(cc1n2)c(C)c6C(=O)C5)[C@@H](CCC(=O)N[C@@H]1[C@@H](O)[C@H](O)[C@@H](CO)O[C@H]1O)[C@@H]4C)c(C)c3C(C)OCc1cccc([124I])c1` (stereo partly specified), the Ratio in series [7] came to 0.13; in series [8], 0.08.
Take `CCC1=C(C)c2cc3[nH]c(cc4nc(c5c6[nH]c(cc1n2)c(C)c6C(=O)C5)[C@@H](CCC(=O)N[C@@H]1O[C@H](CO)[C@H](O)[C@H](O)[C@H]1O)[C@@H]4C)c(C)c3C(C)OCc1cccc(I)c1` (stereo partly specified): the outcome in the series on RIF [3] was inactive.
